# A selection: hits, their analogues and other compounds. The true share with any hit is near 9.2%.
# PTEN del growth: growth suppressors of cells with PTEN tumor suppressor deletion; HCT116 PTEN-null viability, CellTiter-Glo, 60 h; stronger effect = lower value; viability, % at 10 µM; hit rate 1.2% among 140,000;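 active means viability at or below a set limit, 4 SD under the median of all tested compounds, cut at about 3.7% in these data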;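 further: PTEN knockout HCT116 line with beta catenin targeted HCT116 as companion control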
# Lmaj promast: Leishmania major promastigote growth inhibition. Leishmania major promastigotes, resazurin fluorescence viability. inhibition, % at 10 µM. hit rate 9% among 200,000; in the data active means inhibition above about 50%;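 further: promastigotes grown with compound for 44 hours at 28 °C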
# Autophagy HCS: alters autophagy in cells; calls only at 10 µM (by protocol); MEF GFP-LC3 puncta imaging; test concentration mostly 10 µM; hit rate 0.98% among 190,000;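 active means percentage of spot-positive cells more than 3 SD above its plate mean, without a fluorescence outlier flag or 80% toxicity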
# bCat KO growth: beta-catenin-lacking colon tumor cell growth suppression. HCT116 beta-catenin knockout viability, CellTiter-Glo, 60 h; stronger effect = lower value. viability, % at 10 µM. hit rate 1.5% among 140,000;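 active means viability at or under a set limit, the compound median less 4 SD, cut at about 6% in these data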
# Dynein transport: dynein cargo transport inhibition; z-score, hits read low; hit rate 0.47% among 220,000; AID 1381; 3617.4 mouse cells, GR-EGFP nuclear translocation imaging; test concentration mostly 20 µM; stimulated with dexamethasone, 1 µM; stronger effect = lower value;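 active means plate z-score of nuclear minus cytoplasmic receptor signal below a set negative limit, without overly bright fluorescence or cell loss, cut at about -3.5 in these data, passing the limit was not always enough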;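 further: z-score of nuclear minus cytoplasmic ring GR-EGFP intensity difference per well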
#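 Buffer or medium: tetracycline-free induction medium containing charcoal-stripped FBS / Reagent: dexamethasone agonist, 1.0 µM final, for 30 min / Technique: automated 10x imaging of fixed Hoechst-stained cells / Times: induction 48 h, compound 1 h, agonist 30 min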
# A number is an active result; i = inactive; nt = not tested or not shown; + = active, no number.
SMILES,PTEN del growth,Lmaj promast,Autophagy HCS,bCat KO growth,Dynein transport
O=C1NC2(CCCCC2)C(=O)N1Cc1cccc(C(F)(F)F)c1,nt,98,i,nt,i
CCSc1nnc(NC(=O)C2CCN(S(=O)(=O)c3ccccc3C(F)(F)F)CC2)s1,i,55,i,i,i
N=C1C(c2nc3ccccc3c(=O)[nH]2)=C(O)CN1CCc1ccccc1,i,60,i,i,i
COc1cc(CNCCO)cc(Br)c1OCc1ccccc1,nt,97,i,nt,i
O=C(NNc1ccc(Cl)cc1)c1c(F)cccc1Cl,nt,nt,nt,nt,i
OCCN1CCN(C(=S)Nc2ccc(SC(F)F)cc2)CC1,nt,i,i,nt,i
CC(C)c1nc(SCC(=O)Nc2c[nH]c(=O)[nH]c2=O)c2cnn(-c3ccccc3)c2n1,nt,i,i,nt,i
O=C(O)CN(c1ccc2c(c1)OCCO2)S(=O)(=O)c1ccccc1,i,i,i,i,i
COc1cc2c(cc1NC(=O)CSc1ccc(C)cc1)oc1ccccc12,i,i,i,i,i
COc1c(F)c(F)c(C(=O)Nc2ccccc2N2CCN(C(=O)C(C)C)CC2)c(F)c1F,i,51,i,i,i
CCc1nc2ccc(C(=O)NCc3ccccc3)cc2nc1CC,nt,i,i,nt,i
CCOc1ccc(C(=O)CCN2CCCCC2)cc1,i,i,i,i,i
COc1ccccc1N1CCN(C(c2cc3cc(C)ccc3[nH]c2=O)c2nnnn2C2CCCC2)CC1 (centres undefined),i,54,i,i,i
CCOC(=O)c1c(C)[nH]c(C(=O)COC(=O)/C=C/c2ccc(O)c(OC)c2)c1C,i,99.0,i,i,i
CCOc1c(OC(C)=O)ccc(/C=C/c2ccc3cccc(OC(C)=O)c3n2)c1[N+](=O)[O-],3.2,i,i,1.5,i
COC(=O)c1ccccc1NC1=C/C(=N\S(=O)(=O)c2cccs2)c2ccccc2C1=O,1.7,100,i,1.8,i
CCOc1ccc(N(C(=O)CNC(=O)c2cccs2)C(C(=O)NCC2CCCO2)c2ccc(OC)c(OC)c2)cc1 (centres undefined),nt,i,+,nt,i
CCn1c(=O)cc(SCC(=O)Nc2ccc(C)cn2)c2ccccc21,nt,i,+,nt,i
O=C(c1ccccc1)c1ccc(OCCOCCN2CCN(Cc3ccccc3)CC2)cc1,nt,56.1,i,nt,i
CC(=O)c1ccc(Nc2cc(C)nc3c(C)cc(C)cc23)cc1,nt,100.2,+,nt,i
O=C(CSc1nc2c(cnn2-c2ccccc2)c(=O)[nH]1)N1N=C(c2cccs2)CC1c1ccc(F)cc1 (centres undefined),i,69,i,i,i
Cc1cccc(Cn2nc(C)cc2NC(=O)CCCn2ccc([N+](=O)[O-])n2)c1,nt,i,i,nt,i
CC(C)COC(=O)c1ccc2c(c1O)C(=O)c1ccccc1C2=O,i,i,i,i,i
CN(C)CCCNC(=O)c1cc2c3ccccc3n(C)c2s1,i,90.7,+,i,i
c1ccc(Nc2nc(N3CCCC3)nc(N3CCCC3)n2)cc1,i,i,i,i,i
SMILES,PTEN del growth,Lmaj promast,Autophagy HCS,bCat KO growth,Dynein transport
CC(C)(C)c1ccc(C(CC(=O)O)NC(=O)CCCc2ccccc2)cc1 (centres undefined),nt,i,i,nt,i
COC(=O)c1[nH]c2ccc(Br)cc2c1NC(=O)C(C)N1CCN(C2CCCCC2)CC1 (centres undefined),3.2,100.4,i,i,i
C/C(=N\Nc1ccc(C(=O)O)cc1)c1ccc2c(c1)Nc1ccccc1S2,nt,nt,nt,nt,i
Nc1nnc(-c2cn(-c3ccccc3)nc2-c2ccc(Cl)cc2)o1,nt,nt,nt,nt,i
CCOC(=O)CCCNC(=O)CSc1nc2ccc(OCC)cc2[nH]1,nt,i,i,nt,i
CC(=O)c1cccc(CN2CCN(C(C)C)C(CCO)C2)c1 (centres undefined),nt,i,i,nt,i
COc1ccc(CCNC(=O)C(=O)N2CCCC2)cc1OC,nt,i,i,nt,i
COc1ccc(C(=O)/C=C/C(=O)N(Cc2ccc(F)cc2)C(C(=O)NC2CCCCC2)c2ccncc2)c(O)c1 (centres undefined),i,71,i,i,i
COCCCNCC#CCOc1ccc(OC)cc1,nt,i,+,nt,i
CCOC(=O)N1CCN(CC(O)COCc2ccc(Cl)cc2)CC1 (centres undefined),i,92.8,i,i,i
Cn1nc(C(C)(C)C)c(NC(=O)c2ccc(F)cc2)c1C(C)(C)C,nt,nt,nt,nt,i
COC(=O)c1cn(NC(=O)C2COc3ccccc3O2)c(=O)c2ccccc12 (centres undefined),i,i,i,i,i
CC1(C)CC(=O)c2sc(NC(=O)CCS(=O)(=O)c3ccccc3)nc2C1,3.7,77.8,i,3.6,i
OC(CNCc1ccccc1)COCc1ccc(Cl)cc1 (centres undefined),nt,84,i,nt,i
CC(C)(C)SCCNS(=O)(=O)c1ccc(Cl)cc1,nt,i,i,nt,i
O=C(NCc1ccccc1)C1CCN(S(=O)(=O)c2ccc(Cl)cc2)CC1,nt,i,i,nt,i
NS(=O)(=O)c1ccc(NC(=O)COC(=O)CCNC(=O)NC23CC4CC(CC(C4)C2)C3)cc1,i,i,i,i,i
COc1ccc(CC2(CO)CCN(Cc3cccnc3)CC2)cc1,nt,89,i,nt,i
C/C(=N\NC(=O)c1cc2ccccc2cc1O)c1cc2ccccc2o1,nt,nt,nt,nt,i
Cc1ccccc1C(=O)Nc1ccc(-c2nc3ccc(C(=O)c4ccccc4)cc3[nH]2)cc1,i,97.7,i,i,i
COc1ccccc1N1CCN(C(c2cc3ccc(C)cc3[nH]c2=O)c2nnnn2C2CCCC2)CC1 (centres undefined),i,62,i,3.0,i
CCCCn1c(SCC(=O)N2c3ccccc3Sc3ccccc32)nc2c1c(=O)n(C)c(=O)n2C,i,78,i,i,i
Cc1ccc(C(=O)CSc2nc3ccccc3c(=O)[nH]2)cc1,i,i,i,i,i
c1ccc(-c2nnc(OCC3CCCO3)c3ccccc23)cc1 (centres undefined),nt,i,i,nt,i
CC1CCCCC12NC(=O)N(Cc1cc(=O)n3ccsc3n1)C2=O (centres undefined),nt,nt,nt,nt,i
SMILES,PTEN del growth,Lmaj promast,Autophagy HCS,bCat KO growth,Dynein transport
CC1(CCc2ccc3c(c2)OCO3)NC(=O)c2ccccc2N1 (centres undefined),i,99.9,i,i,i
O=C(O)CSCCC(=O)Nc1ccc(F)cc1,i,i,+,i,i
Cc1[nH]c2c(C)cccc2c1CCNC(=O)c1ccc2c(c1[N+](=O)[O-])C(=O)c1ccccc1C2=O,2.0,100,i,2.1,i
CCOC(=O)c1ccc(NC(=S)N(CCCN2CCCCCC2)Cc2ccco2)cc1,i,100,i,i,i
Cc1ccnc2nc(C(=O)Nc3nc(-c4ccccn4)cs3)nn12,nt,i,i,nt,i
CN1CCN(CCCNC(=O)c2ccc3c(c2)N(Cc2ccccc2)CCS3)CC1,i,80.3,i,i,i
COc1ccc(CCn2cnc(=O)c(C#N)c2C)cc1OC,nt,i,i,nt,i
COc1cc(S(=O)(=O)NCCCN2CCOCC2)ccc1Cl,i,93,i,i,i
COc1ccc(C(=O)N2CCN(c3nc4cc(C)ccc4cc3C#N)CC2)c(OC)c1,i,63.4,i,i,i
Cc1cc(C(F)(F)F)nn1CCCNC(=O)c1cnccn1,i,i,i,i,i
Cc1ccccc1COCCN1CCN(S(=O)(=O)c2ccccc2)CCC1=O,nt,nt,nt,nt,i
